Screening data deposited in PubChem BioAssay by Broad Institute.
The list is not random: actives were taken first. Their share in the collection is about 3.8%.
Xi reactivation: activators of X-chromosome reactivation in mouse fibroblasts; 0.055% of 360,000 active; activation, % at 7.58 µM; XiGFP mouse fibroblasts, % GFP-positive cells imaging, 3 d; cells co-treated with 5-aza-dC sensitizer; scaled so ellipticine positive control = 100%;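 active means mean normalized replicate activation at least 10% and every replicate at or above 10%; inconclusive means only one of the two criteria met; inactive means mean below 10% and not all replicates reach 10%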
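Assay system: SV40-immortalized XiGFP fibroblast cells, line 68-5-11; buffer or medium: DMEM plus 5-aza-dC sensitizer; compound: one concentration, pinned; timing: compounds 3 days, fix/stain 15 min at room temperature; benchmarks: positive control ellipticine, 6 µM final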
FN deposit inh: fibronectin deposition inhibition; AH1F fibroblasts, Alexa488-fibronectin deposition fluorescence, overnight; inhibition, % at 12.6 µM; 0.086% of 350,000 active;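 active means mean inhibition across replicates of 30% or more, regardless of how many single replicates reach that level; inconclusive means mean under 30% yet at least half of replicates reach 30%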
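Material – AH1F fibroblast monolayer, labelled fibronectin deposition · Reagent – labelled fibronectin 24 nM · Timing – 1 h adhesion, overnight exposure · Measured by – fluorescence at 485 nm excitation, 525 nm emission · Read-out – inhibition of fibronectin deposition signal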
FGF22 binding: shifts melting point of recombinant human FGF22; recombinant FGF22 thermal shift, SYPRO orange fluorescence; percent of sucrose octasulfate shift, DMSO zero; activity (Tm shift, normalised), % at 9.99 µM; 1.5% of 340,000 active; AID 651658;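 active means mean Tm shift, scaled 0 neutral to 100 positive control, at about 1.3% or above, every replicate too, limit read from the data; inconclusive means no clear call, values can overlap the other calls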
Target sequence (Q9HCT0 whole entry, looked up): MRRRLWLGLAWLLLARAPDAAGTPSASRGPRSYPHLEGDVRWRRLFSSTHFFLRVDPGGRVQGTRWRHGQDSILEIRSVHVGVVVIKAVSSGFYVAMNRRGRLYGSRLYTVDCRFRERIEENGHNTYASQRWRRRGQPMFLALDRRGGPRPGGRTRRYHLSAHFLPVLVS
ARNT TACC3 PPI: disruptors of human ARNT/TACC3 interaction | Q9Y6A5 | AlphaScreen His-ARNT PAS-B/GST-TACC3 binding, luminescence; TACC3 fragment carries E629A point mutation | inhibition, % at 9.99 µM | 0.66% of 390,000 active | AID 623870;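 active means mean inhibition of replicates at least 50% and at least half of replicates each reaching 50%; inconclusive means half or more replicates reach 50% but mean below 50%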
DENV2 CPE: inhibitors of DENV2 cytopathic effect | DENV2-infected cells, cytopathic effect rescue, plate reader | CPE inhibition, % at 9.99 µM | 1.7% of 350,000 active | AID 651640; in the data active means CPE inhibition above about 20%, passing the limit was not always enough; inconclusive means no clear call, values can overlap the other calls; tested in BHK-21 cells
SIRT5 block: inhibitors of human sirtuin-5 desuccinylase | AID 652115 | 1.1% of 330,000 active | Purified SirT5, succinyl-peptide AMC, trypsin-coupled fluorescence | inhibition, % at 15 µM; in the data active means inhibition above about 15%; inconclusive means no clear call, values can overlap the other calls
Target sequence (Q9NXA8 whole entry, looked up): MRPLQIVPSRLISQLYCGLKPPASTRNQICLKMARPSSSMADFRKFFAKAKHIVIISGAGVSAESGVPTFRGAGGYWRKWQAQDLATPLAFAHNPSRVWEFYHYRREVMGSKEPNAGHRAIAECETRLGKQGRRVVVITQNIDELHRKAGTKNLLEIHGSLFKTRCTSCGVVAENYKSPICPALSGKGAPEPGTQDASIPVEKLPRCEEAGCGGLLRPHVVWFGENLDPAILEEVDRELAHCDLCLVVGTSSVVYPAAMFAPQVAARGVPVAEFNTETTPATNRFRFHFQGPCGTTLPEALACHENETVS
Numbers stand for hits; i = inactive; ? = inconclusive; nt = no result shown.

SMILES	Xi reactivation	FN deposit inh	FGF22 binding	ARNT TACC3 PPI	DENV2 CPE	SIRT5 block
Cc1ccsc1/C=N/n1c(-c2ccccn2)n[nH]c1=S	i	i	i	60.6	i	i
CC(C)NC(=O)N(C)C[C@@H]1Oc2c(NC(=O)CCCCCC(=O)Nc3ccccc3N)cccc2C(=O)N([C@H](C)CO)C[C@@H]1C	i	nt	i	nt	i	i
CN1C[C@@H]2[C@@H]3C(=O)N(Cc4ccccc4)C(=O)[C@@H]3[C@](C)(C1=O)N2C(=O)c1ccc(C(C)(C)C)cc1	i	i	i	i	54	i
CC(=O)Nc1cccc(-c2cc(NC(C)=O)c3ncc(-c4cccc(C(C)=O)c4)n3c2)c1	i	i	43.2	nt	i	nt
O=C(c1cccc(F)c1)N1C[C@@H]2[C@H](c3ccccc31)[C@H](CO)N2C(=O)C1CC1	i	i	i	i	32	i
CC1=Nc2ccccc2N=C(N)C1c1ccccc1 (configuration not stated)	i	i	44	i	i	i
C[C@@H]1CCCCO[C@@H](CN(C)Cc2ccc(C(F)(F)F)cc2)[C@@H](C)CN([C@H](C)CO)C(=O)c2cc(NS(=O)(=O)c3cccs3)ccc2O1	i	nt	i	i	i	i
O=C(CSc1nnc(-c2ccco2)o1)Nc1c(F)cccc1F	i	i	i	i	i	i
CCS(=O)(=O)c1ccc2oc(Nc3ccc(OC)cc3)nc2c1	i	i	i	i	i	i
CC(C)CC(NC(N)=O)C(=O)OCC(=O)Nc1ccc(SC(F)F)cc1 (configuration not stated)	i	nt	i	i	i	i
Cc1ccc(C(=O)COC(=O)CN2C(=O)C3C4CC(C(Br)C4Br)C3C2=O)cc1 (configuration not stated)	i	i	i	i	i	101.6
CCCNC(=O)Nc1ccc2c(c1)OC[C@H](C)N(C(=O)CC)C[C@@H](C)[C@@H](OC)CN(C)C2=O	i	nt	i	i	i	i
COCC(=O)Nc1ccc2c(c1)C(=O)N(C)[C@H]1CC[C@@H](CC(=O)NCCCN(C)C)O[C@@H]1CO2	i	i	i	nt	?	i
O=C(Nc1ccccc1F)N[C@H]1CC[C@H](CCNS(=O)(=O)c2ccc(Cl)cc2)O[C@@H]1CO	i	nt	i	i	i	i
O=C1Nc2ccccc2C1=Nc1ccc(-c2nnc3n2CCCCC3)cc1	i	i	43	i	i	nt
O=S(=O)(c1ccc(F)cc1)N1CCCCN2[C@H](CO)[C@@H](c3ccc(-c4ccccc4F)cc3)[C@H]2C1	nt	nt	i	i	i	22.1
O=S(=O)(O)c1cc(Cl)cc(N=Nc2ccc(O)cc2O)c1O	i	i	nt	63	i	39
C/C=C/c1ccc2c(c1)O[C@@H](CN(C)Cc1ccc(F)cc1)[C@H](C)CN([C@H](C)CO)S2(=O)=O	i	i	i	i	?	16
COc1ccc2c3c(n(C)c2c1)[C@@H](CO)N(Cc1ccncc1)CC31CN(C(=O)NC(C)C)C1	i	nt	i	nt	i	nt
COc1cccc(CNC(=O)C[C@H]2CC[C@H](NC(=O)C3CCC3)[C@H](CO)O2)c1	i	nt	i	i	i	i
O=C1CCN(Cc2ccccc2)CCN1[C@H](COc1ccccc1)Cc1ccccc1	i	i	i	i	i	nt
COc1ccc(C(Nc2ccccn2)c2c(NC(=O)c3ccco3)sc(C)c2C)cc1 (configuration not stated)	i	i	44	i	nt	i
C[C@@H]1CN([C@H](C)CO)C(=O)c2cccc(NC(=O)c3ccc(-c4nccs4)cc3)c2O[C@@H]1CN(C)Cc1ccc(C(F)(F)F)cc1	i	nt	i	i	i	17
O=C(Oc1ccc(Oc2ccccc2)cc1)N1CCC(O)CC1	i	i	i	i	i	34
NS(=O)(=O)c1ccc(-c2ccc(C=O)o2)cc1	i	i	i	nt	i	i
SMILES	Xi reactivation	FN deposit inh	FGF22 binding	ARNT TACC3 PPI	DENV2 CPE	SIRT5 block
O=C(c1ccccc1)N1CC[C@@H]2[C@H](CO)Nc3ccc(-c4ccc(F)cc4)cc3[C@@H]21	i	i	i	i	32	nt
NNC(=O)c1cc(-c2cccs2)nc2ccccc12	i	i	i	i	nt	i
CC(C)CC#Cc1ccc2c(c1)O[C@@H](CN(C)CC1CC1)[C@@H](C)CN([C@@H](C)CO)S2(=O)=O	i	nt	i	i	i	i
O=C(C[C@@H]1CC[C@H](NC(=O)C2CC2)[C@@H](CO)O1)NC1CCC1	i	i	nt	i	i	i
COc1cccc(Nc2nc(N)nc(-c3oc4ccccc4c3C)n2)c1	nt	i	nt	i	nt	nt
COc1ccc(/C=N/NC(=O)c2cnccn2)c(OC)c1OC	i	i	i	i	i	i
COc1ccc(NC(=O)Nc2ccc3c(c2)CC(=O)N([C@H](C)CO)C[C@H](C)[C@H](CN(C)S(=O)(=O)c2ccc(Cl)cc2)O3)cc1	i	i	i	nt	i	i
O=C(CNC(=O)N1CC(=O)Nc2ccccc21)NCc1ccc(F)cc1	i	i	i	nt	112.8	i
C[C@@H]1CN([C@H](C)CO)C(=O)Cc2cc(NC(=O)NC3CCCCC3)ccc2O[C@H]1CN(C)CC1CCCCC1	i	nt	nt	i	25	i
C[C@@H]1CN([C@@H](C)CO)C(=O)Cc2cc(NC(=O)CCCN(C)C)ccc2O[C@H]1CN(C)S(=O)(=O)c1ccc(Cl)cc1	i	nt	i	i	i	i
CC(=O)Nc1cc(C(=O)N2CCc3ccccc3C2)ccc1Sc1ccc(Cl)cc1	i	i	i	i	i	i
Cc1cccc(NC(=O)N2CCCC(CNC(=O)c3ccccc3Cl)C2)c1C (configuration not stated)	i	i	i	i	i	30.5
COc1ccc2c3c(n(C)c2c1)[C@@H](CO)N(C(=O)c1ccncc1)CC31CN(C)C1	i	nt	i	nt	i	nt
O=C(C[C@H]1CC[C@@H]2[C@H](COC[C@H](O)CN2C(=O)c2ccncc2)O1)NCc1ccc(-c2ccccc2)cc1	i	i	i	nt	20.2	i
CCOC(=O)C1(Cc2cccc(OC)c2)CCN(CCO)CC1	i	nt	44	i	i	i
COc1ccc(NC(=S)N2CCN(Cc3ccccc3)CC2)cc1	i	i	i	i	i	94
O=S(=O)(Nc1cccc2ncccc12)c1cccs1	nt	nt	nt	58	nt	nt
O=C(NC1CCCC1)[C@H]1[C@H](CO)[C@H]2Cn3c(ccc(-c4ccncc4)c3=O)[C@H]2N1CCc1ccccc1	i	nt	i	i	i	19
OCC1CCCN(C2CCN(Cc3nc(Cc4cccc(C(F)(F)F)c4)no3)CC2)C1 (configuration not stated)	i	i	43.3	i	nt	i
Fc1cccc(C2NC(=S)NC3=C2N2CCC3CC2)c1 (configuration not stated)	nt	i	nt	i	nt	20.7
O=C(CCCSc1ccccc1)Nc1nc(-c2ccccn2)cs1	nt	nt	nt	i	nt	nt
Nc1ccc(Cl)cc1C(=O)c1ccc[nH]1	i	i	44.1	nt	?	nt
Cc1cc(Br)c(NC(=O)COC(=O)CC2CC3CCC2C3)c(Br)c1 (configuration not stated)	i	i	i	i	i	19
CC(C)[C@H](NC(N)=O)C(=O)NCCc1ccc(Cl)cc1Cl	i	i	i	i	nt	i
N#C[C@H]1[C@@H](c2ccc(C#CCC3CCCC3)cc2)[C@H](CO)N1C(=O)c1ccccn1	i	i	i	nt	i	i
